# Measurements as given in ChEMBL document CHEMBL1137547, “Synthesis and antifungal activities of novel 2-aminotetralin derivatives” (2007).
# Columns and labels:
# Type in all cases: functional
# Cryptococcus neoformans = assay: Antifungal activity against Cryptococcus neoformans after 72 hrs
# Summary of the method: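 Cryptococcus neoformans was tested by NCCLS serial dilution in MOPS-buffered (0.165 M) RPMI 1640 at 35 °C. Compounds were dissolved in DMSO and diluted in medium. The MIC was read at 72 h as the lowest concentration giving turbidity inhibition of ≥80% relative to the growth control.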
# Microsporum = assay: Antifungal activity against Microsporum gypseum
# Summary of the method: (§1)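 Dermatophytes were tested by NCCLS serial dilution in RPMI 1640 with 0.165 M MOPS and incubated at 28 °C. Compounds were dissolved in DMSO and diluted in medium. Strains came from ATCC or clinical isolates. The MIC was read at 7 d as the lowest concentration reducing turbidity by ≥80% relative to the drug-free control.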
# Aspergillus fumigatus = assay: Antifungal activity against Aspergillus fumigatus
# Summary of the method: (§2)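 NCCLS broth serial dilution in RPMI 1640 buffered with 0.165 M MOPS. Compounds were dissolved in DMSO and serially diluted in medium. Strains came from ATCC or clinical isolates. The growth MIC for filamentous fungi was read at 7 d, taken as the lowest concentration giving ≥80% turbidity inhibition versus the growth control.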
# Candida albicans = assay: Antifungal activity against Candida albicans after 24 hrs
# Summary of the method: (§3)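 Candida yeasts were tested by NCCLS microdilution in RPMI 1640 buffered with 0.165 M MOPS and incubated at 35 °C. Compounds were dissolved in DMSO and serially diluted in medium. Isolates came from ATCC or the clinic. The MIC was read at 24 h as the lowest concentration achieving ≥80% growth inhibition versus the control.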
# Trichophyton rubrum = assay: Antifungal activity against Trichophyton rubrum; summary of the method: as §1
# Candida parapsilosis = assay: Antifungal activity against Candida parapsilosis after 24 hrs; conditions: Lodderomyces parapsilosis; summary of the method: as §3
# Fonsecaea compacta = assay: Antifungal activity against Fonsecaea compacta; summary of the method: as §2
Structure (SMILES),MIC (Cryptococcus neoformans),MIC (Microsporum),MIC (Aspergillus fumigatus),MIC (Candida albicans),MIC (Trichophyton rubrum),MIC (Candida parapsilosis),MIC (Fonsecaea compacta)
CCCCCCCCNC1CCc2cccc(OC)c2C1 (centres undefined),16 µM,8 µM,32 µM,16 µM,4 µM,32 µM,8 µM
Oc1ccc2c(c1)CC(NCc1ccccc1)CC2 (centres undefined),> 64 µM,> 64 µM,> 64 µM,64 µM,16 µM,> 64 µM,> 64 µM
CCCCNC1CCc2ccc(OC)cc2C1 (centres undefined),> 64 µM,64 µM,> 64 µM,64 µM,4 µM,64 µM,4 µM
CCCCCCCCCNC1CCc2cccc(OC)c2C1 (centres undefined),4 µM,64 µM,16 µM,0.5 µM,2 µM,1 µM,2 µM
Oc1cccc2c1CC(Nc1ccc(Cl)cc1)CC2 (centres undefined),32 µM,8 µM,> 64 µM,16 µM,8 µM,32 µM,64 µM
NC1CCc2ccc(O)cc2C1 (centres undefined),> 64 µM,> 64 µM,> 64 µM,> 64 µM,> 64 µM,> 64 µM,32 µM
CCCCCCCCNC1CCc2ccc(O)cc2C1 (centres undefined),16 µM,4 µM,> 64 µM,4 µM,8 µM,32 µM,8 µM
CCCCCCCCCCCCNC1CCc2cc(OC)ccc2C1 (centres undefined),4 µM,> 64 µM,> 64 µM,4 µM,4 µM,32 µM,64 µM
CCCCCCCCCCCCCCNC1CCc2ccc(OC)cc2C1 (centres undefined),16 µM,4 µM,> 64 µM,4 µM,0.0625 µM,> 64 µM,64 µM
CCCCNC1CCc2ccc(O)cc2C1 (centres undefined),> 64 µM,64 µM,> 64 µM,> 64 µM,> 64 µM,> 64 µM,64 µM
CCCCCCCCCCNC1CCc2cc(OC)ccc2C1 (centres undefined),16 µM,4 µM,> 64 µM,0.25 µM,1 µM,8 µM,8 µM
Oc1cccc2c1CCC(Nc1ccccc1)C2 (centres undefined),> 64 µM,> 64 µM,> 64 µM,> 64 µM,8 µM,> 64 µM,> 64 µM
Oc1cccc2c1CC(Nc1ccccc1)CC2 (centres undefined),32 µM,32 µM,> 64 µM,> 64 µM,4 µM,> 64 µM,64 µM
COc1cccc2c1CCC(NCc1ccccc1)C2 (centres undefined),64 µM,64 µM,> 64 µM,32 µM,16 µM,> 64 µM,32 µM
COc1ccc(NC2CCc3c(cccc3OC)C2)cc1 (centres undefined),> 64 µM,8 µM,> 64 µM,> 64 µM,2 µM,> 64 µM,> 64 µM
CCCCCCCCCNC1CCc2cccc(O)c2C1 (centres undefined),8 µM,4 µM,16 µM,1 µM,4 µM,8 µM,4 µM
CCCCCCCCCCCCNC1CCc2cccc(OC)c2C1 (centres undefined),16 µM,64 µM,32 µM,4 µM,4 µM,16 µM,8 µM
NC1CCc2cc(O)ccc2C1 (centres undefined),> 64 µM,> 64 µM,> 64 µM,> 64 µM,> 64 µM,> 64 µM,32 µM

Structure (SMILES),MIC (Cryptococcus neoformans),MIC (Microsporum),MIC (Aspergillus fumigatus),MIC (Candida albicans),MIC (Trichophyton rubrum),MIC (Candida parapsilosis),MIC (Fonsecaea compacta)
CCCCCCCCCCCCCCCCCCNC1CCc2c(O)cccc2C1 (centres undefined),> 64 µM,> 64 µM,> 64 µM,64 µM,16 µM,> 64 µM,> 64 µM
COc1ccc2c(c1)CC(Nc1ccc(Cl)cc1)CC2 (centres undefined),> 64 µM,16 µM,> 64 µM,> 64 µM,16 µM,> 64 µM,> 64 µM
COc1ccc(NC2CCc3ccc(O)cc3C2)cc1 (centres undefined),> 64 µM,32 µM,> 64 µM,> 64 µM,0.5 µM,64 µM,> 64 µM
Oc1ccc2c(c1)CCC(NCc1ccccc1)C2 (centres undefined),> 64 µM,> 64 µM,> 64 µM,64 µM,8 µM,> 64 µM,> 64 µM
CCCCCCCCCCCCCCCCCCNC1CCc2ccc(OC)cc2C1 (centres undefined),> 64 µM,64 µM,> 64 µM,> 64 µM,8 µM,> 64 µM,> 64 µM
CCCCNC1CCc2cccc(O)c2C1 (centres undefined),> 64 µM,64 µM,> 64 µM,> 64 µM,> 64 µM,> 64 µM,> 64 µM
CCCCCCCCNC1CCc2ccc(OC)cc2C1 (centres undefined),16 µM,8 µM,64 µM,1 µM,4 µM,32 µM,4 µM
COc1ccc(NC2CCc3c(O)cccc3C2)cc1 (centres undefined),> 64 µM,16 µM,> 64 µM,> 64 µM,0.25 µM,32 µM,> 64 µM
CCCCCCCCCCCCCCNC1CCc2ccc(O)cc2C1 (centres undefined),8 µM,4 µM,> 64 µM,4 µM,0.5 µM,4 µM,8 µM
CCCCNC1CCc2cccc(OC)c2C1 (centres undefined),> 64 µM,32 µM,64 µM,> 64 µM,16 µM,> 64 µM,0.25 µM
Oc1ccc2c(c1)CC(Nc1ccc(Cl)cc1)CC2 (centres undefined),16 µM,4 µM,64 µM,> 64 µM,2 µM,32 µM,32 µM
CCCCCCCCCCCCCCNC1CCc2cccc(OC)c2C1 (centres undefined),32 µM,2 µM,> 64 µM,4 µM,0.5 µM,16 µM,32 µM
Oc1cccc2c1CCC(NCc1ccccc1)C2 (centres undefined),> 64 µM,> 64 µM,> 64 µM,64 µM,0.125 µM,> 64 µM,> 64 µM
Oc1ccc2c(c1)CC(Nc1ccccc1)CC2 (centres undefined),16 µM,16 µM,> 64 µM,32 µM,8 µM,> 64 µM,32 µM
CCCCCCCCNC1CCc2c(cccc2OC)C1 (centres undefined),16 µM,> 64 µM,16 µM,8 µM,8 µM,16 µM,4 µM
COc1ccc2c(c1)CC(Nc1ccccc1)CC2 (centres undefined),64 µM,64 µM,> 64 µM,> 64 µM,4 µM,> 64 µM,> 64 µM
CCCCCCCCNC1CCc2cccc(O)c2C1 (centres undefined),8 µM,4 µM,–,2 µM,8 µM,8 µM,4 µM
